Screening results: PubChem, Broad Institute
EWS-Fli inh: blocks EWS/Fli oncoprotein-driven transcription. 350,000 tested, 0.67% active. A673 NR0B1-luciferase reporter, viability-normalised. inhibition, % at 12.6 µM;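 active = mean inhibition of at least 50% after viability correction, with every replicate also passing that limit; inconclusive = mean reaches 50% but only one of two replicates passes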;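 note: firefly luciferase signal divided by Alamar Blue viability fluorescence both relative to DMSO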
FN deposition inh: fibronectin deposition inhibition; AH1F fibroblasts, Alexa488-fibronectin deposition fluorescence, overnight; inhibition, % at 12.6 µM; 350,000 tested, 0.086% active; AID 743247;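 active = mean inhibition across replicates of 30% or more, regardless of how many single replicates reach that level; inconclusive = mean under 30% yet at least half of replicates reach 30%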
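Measured by – fluorescence 485/525 nm · System – AH1F fibroblast monolayer, labelled fibronectin deposition · Amount – 10000 cells per well · Buffer or medium – serum-reduced DMEM (2% serum) · Doses – single dose, pinned · Also added – fluorescent fibronectin at 24 nM final · Schedule – 1 h cell attachment, overnight exposure to compound and label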
CFTR F508del cor: correctors of CFTR F508del function in bronchial epithelial cells; activity (quench increase), % at 7.58 µM; CFBE cells, YFP halide quenching; stimulated with forskolin plus potentiator P3; % fluorescence drop versus neutral controls; 350,000 tested, 0.36% active;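 active = mean added fluorescence quench of at least 8% versus neutral control, with both replicates also reaching 8%; inconclusive = only one of the mean or replicate conditions met; inactive = mean below 8% and not both replicates reaching 8%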;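 note: cells transiently co-express mutant CFTR-F508del with the halide-sensitive YFP; corrector assay measuring rescue of mutant channel to the surface after 24 h compound exposure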
PGC1a acetyl inh: PGC1a acetylation modulation, inhibitor mode; U2OS PGC1a acetylation, AlphaScreen anti-acetyl-lysine; with virally co-expressed GCN5 acetyltransferase; inhibition, % at 15.6 µM; 350,000 tested, 0.17% active; AID 651687;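 active = every replicate shows inhibition of at least 40%; inconclusive = mean inhibition at least 40% but some replicate below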
PAX8 inh HTS: lowers PAX8-driven luciferase in RMG-I cells | inhibition, % at 12.6 µM | RMG-I TPO-luciferase reporter, SteadyGlo, 24 h | 360,000 tested, 1.2% active;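 active = mean replicate inhibition at least 60% with every replicate also reaching 60%; inconclusive = only one of the two criteria is met; inactive = mean below 60% and not all replicates reaching 60%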;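 note: luciferase light reporting Pax8 driven TPO promoter activity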
Env fusion inh: blocks HIV Env-driven cell-cell fusion | HeLa-JRFL Env/CEM21 cell fusion, luciferase | inhibition, % at 12.3 µM | 360,000 tested, 1.1% active | AID 651610;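 active = mean replicate inhibition score of at least 50 and every replicate individually at or above 50; inconclusive = only one of the two criteria met; inactive = mean below 50 and not all replicates reaching 50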
Hits are given with their value; . = inactive; ? = inconclusive; / = no result shown; + = active, no number; ! = repeats disagree; [ ] = remark or other dose. Sampled rows, rich in hits. Any-hit rate of the full collection: about 2.3%.

SMILES	EWS-Fli inh	FN deposition inh	CFTR F508del cor	PGC1a acetyl inh	PAX8 inh HTS	Env fusion inh
COCC(C)n1c(SCc2nc(N)nc(Nc3ccccc3C)n2)nc2ccccc2c1=O (stereo unspecified)	/	32.5	/	.	/	.
O=C(NC[C@H]1CC[C@H]2[C@H](CN2Cc2cccc(Cl)c2)O1)C1CCOCC1	.	/	.	.	.	.
O=C(CSc1nnc(-c2ccccc2)o1)Nc1ccccc1F	78	.	.	/	.	.
COC(=O)c1nn(-c2ccc3c(c2)CCN3C(C)=O)cc1O	/	.	/	.	/	73
COc1cc(/C=C(\C#N)C(=O)c2c[nH]c3ccccc23)cc(OC)c1O	.	.	17	/	.	.
CC(C)[C@@H](C)NC(=O)N(C)C[C@@H]1OCc2ccccc2-c2ccccc2C(=O)N([C@H](C)CO)C[C@H]1C	.	.	.	.	.	.
C[C@H](CO)N1C[C@H](C)[C@@H](CN(C)Cc2ccc(-c3ccccc3)cc2)Oc2ncc(-c3cccnc3)cc2C1=O	69	/	.	.	/	.
Cc1ccccc1S(=O)(=O)N1CC[C@@H]2[C@H](CO)Nc3ccc(-c4cccc(F)c4)cc3[C@@H]21	.	.	.	.	114	/
CCN(CC)CCNC(=O)c1ccc2c(c1NCCO)C(=O)c1ccccc1C2=O	.	.	.	91.6	69.0	.
COC(=O)[C@]12C[C@H](CC(=O)NCc3cccc4ccccc34)C(=O)N(Cc3ccc4c(c3)OCO4)C1=C[C@H](COCc1ccccc1)O[C@@H]2C	.	.	.	/	.	.
C[C@H](CO)N1C[C@H](C)[C@@H](CN(C)CC2CCCCC2)Oc2ccc(NC(=O)CCN3CCOCC3)cc2CC1=O	.	/	.	.	/	.
C[C@H](CO)N1C[C@H](C)[C@@H](CN(C)S(=O)(=O)c2ccc(Cl)cc2)OCCCC[C@H](C)Oc2ccc(NS(=O)(=O)c3ccc(Cl)cc3)cc2C1=O	.	.	.	.	87	.
CCCCCc1ccc(OCCC[n+]2ccccc2)c(CCCCC)c1	.	.	?	/	96	.
O=C(C[C@@H]1C[C@H]2c3cc(NC(=O)C4CCOCC4)ccc3O[C@H]2[C@H](CO)O1)NCc1ccccc1F	.	.	.	.	.	87[16.7 µM]
CN(C)C(=O)C[C@H]1CC[C@H]2[C@@H](COc3ccc(NC(=O)c4cnccn4)cc3C(=O)N2C)O1	.	.	.	.	.	.
COc1ccc(S(=O)(=O)N(C)C[C@@H]2Oc3ccc(NS(C)(=O)=O)cc3CC(=O)N([C@H](C)CO)C[C@H]2C)cc1	.	/	.	.	.	.
CCN(c1nc(N)c(C(=O)N=C(N)N)nc1Cl)C(C)C	.	.	.	/	107.2	69.0
CC1(C)CC(N2CCCC2)=CC(=[N+]2CCCCCC2)C1	.	/	.	/	79.3	.
N#Cc1ccc(-c2ccc3c(c2)[C@@H]2[C@@H](CCN2S(=O)(=O)c2cccc(F)c2)[C@@H](CO)N3)cc1	.	35	.	.	.	/
COc1ccc(N(C(=O)c2ccco2)C(C(=O)NC2CCCC2)c2ccc(OC)c(OC)c2)cc1 (stereo unspecified)	.	.	.	.	.	55
Cc1cccc(C)c1NC(=O)Nc1nc(C(N)c2ccccc2Cl)cs1 (stereo unspecified)	.	.	.	/	.	.
CCN(CCn1cccn1)C(=O)CC1C(=O)NCCN1CCc1ccccc1 (stereo unspecified)	.	.	.	.	.	87.9
CC(=O)OC1CCC2(C)C(CCC3C4CC=C(C(C)=O)C4(C)OC(=O)CC32)C1 (stereo unspecified)	.	/	.	.	100.5	.
CCCn1c(SCC(=O)N2c3ccccc3Sc3ccccc32)nc2c1c(=O)n(C)c(=O)n2C	/	+	/	/	/	.
COc1cccc(CNc2nc3cc(-c4ccccc4)sc3c(=O)n2C)c1OC	.	.	.	/	.	66.4
SMILES	EWS-Fli inh	FN deposition inh	CFTR F508del cor	PGC1a acetyl inh	PAX8 inh HTS	Env fusion inh
COc1cccc(CN2[C@H](CO)[C@H](c3ccccc3)C23CN(C(=O)C2CCCCC2)C3)c1	.	.	.	.	.	/
COc1ccc(CN(C)C[C@@H]2OCCCC[C@@H](C)Oc3ccc(NC(=O)Nc4ccc(F)cc4)cc3C(=O)N([C@H](C)CO)C[C@H]2C)cc1	.	/	.	.	72.9	.
COc1cc(NC(=O)c2csc(N)n2)cc(C(=O)Nc2cccc(C(F)(F)F)c2)c1	61.5	.	8.0!	.	81.9!	.
CCc1ccc(/C=C2/SC(=S)N(CCC(=O)NCCCN3CCOCC3)C2=O)cc1	/	.	.	/	.	.
CCS(=O)(=O)N1CC(=O)N2[C@H](C1)[C@@H](c1ccc(C#CCC3CCCC3)cc1)[C@@H]2CO	/	/	.	.	/	/
O=C(C[C@@H]1CC[C@H]2[C@@H](COC[C@@H](O)CN2S(=O)(=O)c2cccc(Cl)c2)O1)NCCCN1CCOCC1	/	.	.	.	/	/
O=C1/C(=C\c2ccco2)SC(=S)N1c1ccc(O)cc1	.	.	.	/	91	/
C[C@@H]1CN([C@H](C)CO)C(=O)c2cc(NC(=O)Nc3ccc(C(F)(F)F)cc3)ccc2O[C@@H](C)CCCCO[C@@H]1CN(C)C(=O)NC1CCCCC1	.	/	.	.	85.9	.
C[C@H](CO)N1C[C@H](C)[C@@H](CN(C)C(=O)Nc2cccc3ccccc23)Oc2ccc(NC(=O)C3CC3)cc2C1=O	.	.	.	.	/	.
O=C1NC[C@H](c2ccccc2)OC(=O)[C@H](Cc2ccc(F)cc2)C/C=C\C[C@H]1CC(=O)N(CCO)Cc1ccccc1	.	.	.	.	83	.
COc1cccc(-c2nnc(SCC(=O)Nc3cc(C)on3)o2)c1	/	/	/	.	/	/
NC(=O)c1cc([N+](=O)[O-])ccc1NCc1ccc(N)cc1	73.9	.	.	/	.	70.7
C/C(=N\NC(=O)c1cccc(Cl)c1)C1C(=O)c2ccccc2C1=O	.	.	.	.	/	57
Cn1c(CCN2CCCCC2)nc2cc(NS(=O)(=O)c3ccccc3)ccc21	/	.	/	.	/	.
CC1Cc2ccccc2N1C(=S)NC(=O)c1ccc(Cl)cc1Cl (stereo unspecified)	.	.	.	.	62	/
Brc1ccc(/C=N/Nc2nc3ccccc3o2)cc1	.	.	.	.	.	.
C[C@H](CO)N1C[C@H](C)[C@@H](CN(C)C(=O)CCCN(C)C)OCCCC[C@H](C)Oc2ccc(NC(=O)Nc3ccc(F)cc3)cc2C1=O	.	/	.	.	.	.
CS(=O)(=O)N(CC(=O)O)c1ccc(C23CC4CC(CC(C4)C2)C3)cc1	.	.	.	/	.	.
Cc1ccc(C(=O)Nc2cccc(C(F)(F)F)c2)cc1NC(=O)c1nccn1C	.	.	.	/	.	.
C[C@H]1CCCCO[C@@H](CN(C)S(=O)(=O)c2ccc(F)cc2)[C@@H](C)CN([C@@H](C)CO)C(=O)c2cc(NC(=O)Nc3ccc(F)cc3)ccc2O1	.	.	.	.	.	.
Cc1cc(/C=N/NC(N)=S)c(O)c(/C=N/NC(N)=S)c1	.	.	14.0	.	.	.
